# High-throughput results: PubChem BioAssay, Johns Hopkins Ion Channel Center
# KCNQ1 act = human KCNQ1 channel potentiation or activation | P51787 | CHO-K1 KCNQ1, thallium flux FluxOR fluorescence; stronger effect = higher value | B-score at 10 µM | 310,000 compounds, 0.35% hits | AID 2648;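 active = fluorescence ratio B-score, a plate-corrected score, at least three library SD, with initial intensity B-score within 5 SD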
#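 Assay system: CHO-K1 cells stably expressing KCNQ1. Medium: assay buffer for compound exposure, DMSO matched across wells. Timing: 37 °C overnight plating, 90-min dark dye load, 20-min compound pretreatment. Signal: kinetic FluxOR fluorescence, 10 s baseline plus 110 s post-stimulus.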
# KCNK3 block = human KCNK3 channel inhibition, primary screen. B-score at 10 µM. O14649. AID 602410. 340,000 compounds, 0.84% hits. CHO-KCNK3 thallium flux, FluxOR fluorescence; stronger effect = lower value;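 active = B-score under library mean minus 4 SD, starting fluorescence ratio at most library mean plus 5 SD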;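 also: more negative B-score means stronger inhibition of thallium flux through KCNK3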
# KCNQ1 block = human KCNQ1 channel inhibition; CHO-K1 KCNQ1, FluxOR thallium flux fluorescence; stronger effect = higher value; B-score at 10 µM; 310,000 compounds, 1.3% hits;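 active = compounds whose thallium flux B-score, printed positive for inhibition, exceeds three library SD while starting fluorescence stays within three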;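 also: channel opened by potassium depolarization with thallium stimulus after 20 min compound exposure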
# KCNK9 block = inhibitors of human KCNK9 two-pore domain potassium channel. Q9NPC2. HEK293 KCNK9, FluxOR thallium flux fluorescence; stronger effect = lower value. B-score at 10 µM. 310,000 compounds, 1.2% hits. AID 488922;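 active = ratio B-score over 3 SD below the library mean, with starting fluorescence within 5 SD of its mean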;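 also: negative B-score means less thallium flux so channel inhibition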
# hERG rescue = shields human hERG channel from block by proarrhythmic agents. CHO-hERG, FluxOR thallium flux, dofetilide IC70 present. Q12809. 310,000 compounds, 0.51% hits. activation (rescue from dofetilide block), less the hit threshold, % at 10 µM;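 active = activation above the mean of controls blocked by dofetilide plus 5 SD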;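 also: thallium influx through hERG after potassium depolarization seen as dye fluorescence rise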
# KCNQ1 block val = confirmation of human KCNQ1 potassium channel inhibitors | shares compounds with KCNQ1 block | KCNQ1 cell line, FluxOR thallium flux fluorescence | inhibition, % at 10 µM | 1,600 compounds, 93% hits | AID 588353;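 active = primary screen active, with duplicate mean exceeding buffer control mean plus 3 SD of buffer wells, cut at about 28% in these data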;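 also: 0% = buffer control ratio and 100% = XE991 inhibitor control ratio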
# CHO KCNQ1 ctr = KCNQ1 inhibitor counter-screen hit in parental CHO cells; shares compounds with KCNQ1 block; parental CHO-K1, FluxOR thallium flux fluorescence ratio; stronger effect = lower value; zero means no signal rise above baseline; fluorescence ratio (Tl flux) at 10 µM; 1,600 compounds, 21% hits; AID 588366;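 active = mean of duplicate thallium-flux fluorescence ratios in parental host cells more than 5 SD below the buffer control mean, cut at about 0.38 in these data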;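 also: ratio is peak minus minimum fluorescence divided by baseline fluorescence; actives read low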
# KCNQ1 ephys val = blocks human KCNQ1 current in automated patch clamp. calls only at 10 µM. KCNQ1-CHO cells. 490 compounds, 20% hits. shares compounds with KCNQ1 block;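 active = KCNQ1 current drop exceeding 3 SD of negative control wells, seen in both duplicate runs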;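 also: steady state current during a 2 s step from -80 to +40 mV; negative values mean current inhibition and positive values mean potentiation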
# KCNQ2 inh = rat KCNQ2 inhibition in KCNQ1 inhibitor specificity screen; shares compounds with KCNQ1 block; KCNQ2 cells, FluxOR thallium flux fluorescence; inhibition, % at 10 µM; 1,600 compounds, 71% hits; AID 651746;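 active = mean percent inhibition of the KCNQ2 thallium signal more than 5 SD above the buffer-only control wells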;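 also: KCNQ2 expressed in CHO cells; 0% = buffer control wells and 100% = XE-991 inhibitor control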
# KCNQ1 KCNE1 spec = selectivity of KCNQ1 inhibitors: inhibition of human KCNQ1/KCNE1 channel; inhibition, % at 10 µM; shares compounds with KCNQ1 block; KCNQ1/KCNE1 cells, FluxOR thallium flux fluorescence; 1,600 compounds, 77% hits;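 active = mean percent inhibition of duplicate wells above the buffer-only control mean plus 3 SD of those controls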;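 also: 0% = buffer only wells and 100% = XE-991 inhibitor control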
# Target sequence (P51787 whole entry, looked up): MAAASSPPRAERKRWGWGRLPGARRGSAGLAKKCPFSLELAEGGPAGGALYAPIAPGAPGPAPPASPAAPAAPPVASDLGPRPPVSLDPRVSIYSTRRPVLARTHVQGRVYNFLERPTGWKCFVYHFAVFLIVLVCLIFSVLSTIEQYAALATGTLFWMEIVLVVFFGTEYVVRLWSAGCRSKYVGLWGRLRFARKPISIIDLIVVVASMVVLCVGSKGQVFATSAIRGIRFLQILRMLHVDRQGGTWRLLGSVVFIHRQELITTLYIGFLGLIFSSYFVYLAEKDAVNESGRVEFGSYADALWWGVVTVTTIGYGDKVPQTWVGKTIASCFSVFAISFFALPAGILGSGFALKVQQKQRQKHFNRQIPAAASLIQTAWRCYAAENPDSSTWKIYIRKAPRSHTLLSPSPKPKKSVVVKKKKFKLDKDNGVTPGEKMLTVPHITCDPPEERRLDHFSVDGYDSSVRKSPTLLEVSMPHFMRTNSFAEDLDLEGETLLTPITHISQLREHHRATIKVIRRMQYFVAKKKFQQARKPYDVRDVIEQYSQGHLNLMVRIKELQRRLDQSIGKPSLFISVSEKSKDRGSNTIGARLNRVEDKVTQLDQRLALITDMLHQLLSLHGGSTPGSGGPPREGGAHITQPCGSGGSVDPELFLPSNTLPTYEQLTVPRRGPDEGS
# KCNK9 block conf = human KCNK9 inhibitor confirmation; HEK293 KCNK9 cells, FluxOR thallium flux fluorescence; inhibition, % at 10 µM; shares compounds with KCNK9 block; AID 492992; 4,900 compounds, 43% hits;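 active = thallium signal inhibited by more than 5 SD of the compound-free buffer control wells, on both duplicate plates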;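 also: 0% = assay buffer control wells without compound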
# Kir2-1 spec = mouse Kir2.1 off-target activity of KCNK9 modulators. shares compounds with KCNK9 block. Kir2.1 cells, FluxOR thallium flux fluorescence. inhibition, % at 10 µM. 4,900 compounds, 4% hits;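 active = thallium signal drop more than 5 SD beyond the mean of the no-compound control wells, seen in both duplicate plates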;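 also: signal is fluorescence rise after thallium addition divided by baseline fluorescence; plate controls were assay buffer only for no effect and full block by chlorpromazine control for full effect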
# KCNK9 uninduced = second check of KCNK9 modulator effects in non-induced HEK293 cells | shares compounds with KCNK9 block | FluxOR thallium flux | inhibition, % at 10 µM | 4,900 compounds, 40% hits | AID 492997;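 active = thallium signal drop beyond 5 SD of the untreated control mean, on both duplicate plates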;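 also: plate controls were buffer only IC0 wells for no effect and SID17386958 at its maximal inhibitory level for full effect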
# KCNK3 inh conf = human KCNK3 channel inhibition, confirmation assay; CHO-KCNK3 thallium flux, FluxOR fluorescence; 0% buffer, 100% carvedilol maximal block; 2,400 compounds, 99% hits; shares compounds with KCNK3 block; ratio percent of control, % at 10 µM;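 active = ratio percent of control, averaged over triplicates, above buffer control mean plus 5 SD, cut at about 64% in these data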;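 also: ratio is the fluorescence rise from min to max over baseline after thallium stimulus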
# KCNK3 noninduced = activity in cells without induced KCNK3 expression | 2,400 compounds, 40% hits | thallium flux ratio (lower = more inhibition) at 10 µM | non-induced KCNK3 parental cells, FluxOR thallium flux; stronger effect = lower value | shares compounds with KCNK3 block;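 active = thallium flux ratio, averaged over three wells, more than 5 SD below the buffer control mean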;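 also: host cells are CHO cells without KCNK3 induction; ratio is peak minus trough fluorescence over baseline then normalized to buffer controls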
# Starred values were filed as active, the others as inactive; i = inactive; · = no result given; + = active, no number. An excerpt weighted towards active compounds, which were near 3.1% of everything screened.
SMILES,KCNQ1 act,KCNK3 block,KCNQ1 block,KCNK9 block,hERG rescue,KCNQ1 block val,CHO KCNQ1 ctr,KCNQ2 inh,KCNQ1 KCNE1 spec,KCNK3 inh conf,KCNK3 noninduced,others
CC(OC(=O)Cc1ccc(Cl)cc1)C(=O)NC1CCCCC1C (configuration not stated),·,i,·,·,·,·,·,·,·,·,·,
CC(C)CC(=O)Nc1cc([N+](=O)[O-])ccc1Cl,i,i,i,i,-6,·,·,·,·,·,·,
Cc1nc([N+](=O)[O-])c(Sc2nc3ccccc3n2C)n1Cc1ccccc1,i,i,i,i,-6,·,·,·,·,·,·,
CCc1ccc(CN(C)C(=O)c2cc(COc3cccc4cnccc34)on2)cc1,i,-14*,11*,-10*,-14,160*,0.33*,132%*,+,127*,0.15*,KCNK9 block conf=i;Kir2-1 spec=i;KCNK9 uninduced=i
C=CCc1cc(C)ccc1OCCOCCC(C(=O)OCC)C(=O)OCC,i,i,i,i,-13,·,·,·,·,·,·,KCNK9 block conf=i;Kir2-1 spec=i;KCNK9 uninduced=i
CC(=O)c1c(C)[nH]c(C(=O)Nc2ccc(C)c(S(=O)(=O)Nc3ccc(C)cc3C)c2)c1C,i,-13*,12*,-7.8*,-15,142*,0.44,142%*,+,137*,i,KCNQ1 ephys val=i
COc1ccc(N2CCN(c3ncnc4scc(-c5ccccc5)c34)CC2)cc1,i,-11*,6*,-12*,-9,93*,0.38,106%*,108%*,117*,i,KCNQ1 ephys val=i;KCNK9 block conf=28%*;Kir2-1 spec=i;KCNK9 uninduced=i
CCOc1ccc(C(=O)Nc2ccc(Cc3ccncc3)cc2)cc1Br,i,i,i,i,-4,·,·,·,·,·,·,KCNK9 block conf=i;Kir2-1 spec=i;KCNK9 uninduced=i
CC(C)NC(=O)c1sc(=S)n2c1[nH]c(=O)c1ccc(C(=O)NCCc3ccc(Cl)cc3)cc12,i,-18*,16*,i,-10,102*,0.35*,81%*,174%*,93*,i,
Cc1cccc(-c2cc3nc4c(c(N5CCOCC5)n3n2)CCCC4)c1,i,i,i,i,-7,·,·,·,·,·,·,
c1csc(CNc2nc(-c3cccs3)nc3ccccc23)c1,i,-11*,6*,i,-14,112*,0.38,123%*,168%*,108*,i,KCNQ1 ephys val=i
N#CC1=C(S)N(c2ccccc2)C(c2ccc(-c3ccc(Cl)c(Cl)c3)o2)NC1=O (configuration not stated),i,i,i,i,-16,·,·,·,·,·,·,KCNK9 block conf=i;Kir2-1 spec=i;KCNK9 uninduced=i
COC(=O)C(C)Oc1cc(C)ccc1COc1ccc(-n2nc(C)n(C(F)F)c2=O)cc1 (configuration not stated),i,i,i,i,-8,·,·,·,·,·,·,KCNK9 block conf=i;Kir2-1 spec=i;KCNK9 uninduced=i
Cc1c(C(=O)N2CCN(Cc3ccc4c(c3)OCO4)CC2)sc2ncnc(N3CCN(c4ccccc4F)CC3)c12,i,i,i,i,-19,·,·,·,·,·,·,
COc1ccc(N2CCN(c3ncnc4scc(-c5ccc(F)cc5)c34)CC2)cc1,i,-11*,8*,i,-11,95*,0.36*,74%*,104%*,110*,i,
CCCn1c(=O)c(C(=O)NCCc2ccc(OC)c(OC)c2)c(O)c2ccccc21,i,-11*,9*,i,-3,80*,0.41,101%*,63%*,107*,0.16*,
COc1cccc(-c2nc(NC3CCCC3)c3ccccc3n2)c1O,i,-13*,9*,i,-8,140*,0.32*,126%*,98%*,133*,i,
CC(=O)c1cccc(NCC(=O)Nc2cc(S(=O)(=O)N3CCCCC3)ccc2C)c1,i,i,i,i,-13,·,·,·,·,·,·,
O=C(COc1coc(CN2CCc3ccccc3C2)cc1=O)Nc1ccc(F)cc1F,i,i,i,i,-12,·,·,·,·,·,·,
CCOc1ccc(CCNC(=O)c2ccc3c(=O)[nH]c4c(C(=O)NC(C)C)sc(=S)n4c3c2)cc1,i,-9*,15*,i,-27,156*,0.33*,97%*,+,108*,i,
Cc1cccc(-c2cc(C(=O)Nc3cccnc3)c3ccccc3n2)c1,i,-8.9*,9*,i,-21,124*,0.37*,136%*,159%*,125*,0.1*,
COCC(C)N1C(=O)Cc2c1nc(N)c1c(N)nc(N3CCN(c4ccccc4F)CC3)c(C#N)c21 (configuration not stated),i,i,6*,-11*,-22,152*,0.49,i,+,115*,0.15*,KCNQ1 ephys val=i;KCNK9 block conf=62%*;Kir2-1 spec=i;KCNK9 uninduced=i
Cc1cc(C)c(C#N)c(SCSCc2ccccc2)n1,i,-9.7*,6*,i,-18,86*,0.38*,110%*,125%*,107*,i,
COc1ccc(NC(=O)N2CCN(c3cccc(C(F)(F)F)c3)CC2)cc1OC,i,i,i,i,-11,·,·,·,·,·,·,
O=C(NCc1ccc(F)cc1F)Nc1cnccc1C(F)(F)F,i,i,i,i,-5,·,·,·,·,·,·,
FC(F)Sc1ccc(NC(=S)NC2CCCCC2)cc1,i,-10*,10*,i,-20,78*,0.53,i,36%*,104*,i,
Cc1ccc2c(c1)sc(-c1ccc(N(C)C)cc1)[n+]2C,i,-21*,16*,i,-36,+,0.28*,i,i,143*,0.12*,
O=C(Nc1cccc(Cl)c1)NC1CC2CCC1C2 (configuration not stated),i,i,i,i,1,·,·,·,·,·,·,
